Screening results as filed in PubChem BioAssay.
Only a sample is shown.
KCNK3 block – human KCNK3 channel inhibitors, primary screen, CHO cells, FluxOR thallium flux, B-score; Potassium channel subfamily K member 3 (Homo sapiens), O14649; FluxOR fluorescence; hits give low values; B-score at 10 µM; 340,000 compounds, 0.84% hits; AID 602410, 2012;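 active means B-score under library mean minus 4 SD, starting fluorescence ratio at most library mean plus 5 SD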;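 further: more negative B-score means stronger inhibition of thallium flux through KCNK3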
hERG rescue – hERG rescue from dofetilide block, primary screen, cell-based, CHO-hERG, FluxOR thallium flux, dofetilide IC70. dofetilide IC70 present. activation (rescue from dofetilide block), less the hit threshold, % at 10 µM. 310,000 compounds, 0.51% hits;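 active means activation above the mean of controls blocked by dofetilide plus 5 SD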;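 further: thallium influx through hERG after potassium depolarization seen as dye fluorescence rise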
KCNK9 block – KCNK9 potassium channel inhibitors, primary screen, HEK293 cells, thallium flux; Potassium channel subfamily K member 9 (Homo sapiens), Q9NPC2; FluxOR thallium flux fluorescence; hits give low values; B-score at 10 µM; 310,000 compounds, 1.2% hits;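 active means ratio B-score over 3 SD below the library mean, with starting fluorescence within 5 SD of its mean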;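 further: negative B-score means less thallium flux so channel inhibition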
Cl transport mod – KCC2 cotransporter modulators, thallium flux, primary screen, cell-based, HEK293 KCC2, FluoZin-2 fluorescence, MLSMR; Solute carrier family 12 member 5 (Homo sapiens), Q9H2X9; KCC2 cells, thallium flux FluoZin-2 fluorescence; B-score of Tl+ flux slope (higher = more flux/activation; lower = inhibition) at 10 µM; 190,000 compounds, 2.2% hits; AID 1456, 2008;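 active means thallium flux slope and its plate-corrected score both differing from the plate sample mean at a set confidence after two filtering rounds, in either direction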;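 further: slope of fluorescence scaled to starting intensity during 10 to 20 s after thallium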
Target sequence (Q9H2X9 whole entry, looked up): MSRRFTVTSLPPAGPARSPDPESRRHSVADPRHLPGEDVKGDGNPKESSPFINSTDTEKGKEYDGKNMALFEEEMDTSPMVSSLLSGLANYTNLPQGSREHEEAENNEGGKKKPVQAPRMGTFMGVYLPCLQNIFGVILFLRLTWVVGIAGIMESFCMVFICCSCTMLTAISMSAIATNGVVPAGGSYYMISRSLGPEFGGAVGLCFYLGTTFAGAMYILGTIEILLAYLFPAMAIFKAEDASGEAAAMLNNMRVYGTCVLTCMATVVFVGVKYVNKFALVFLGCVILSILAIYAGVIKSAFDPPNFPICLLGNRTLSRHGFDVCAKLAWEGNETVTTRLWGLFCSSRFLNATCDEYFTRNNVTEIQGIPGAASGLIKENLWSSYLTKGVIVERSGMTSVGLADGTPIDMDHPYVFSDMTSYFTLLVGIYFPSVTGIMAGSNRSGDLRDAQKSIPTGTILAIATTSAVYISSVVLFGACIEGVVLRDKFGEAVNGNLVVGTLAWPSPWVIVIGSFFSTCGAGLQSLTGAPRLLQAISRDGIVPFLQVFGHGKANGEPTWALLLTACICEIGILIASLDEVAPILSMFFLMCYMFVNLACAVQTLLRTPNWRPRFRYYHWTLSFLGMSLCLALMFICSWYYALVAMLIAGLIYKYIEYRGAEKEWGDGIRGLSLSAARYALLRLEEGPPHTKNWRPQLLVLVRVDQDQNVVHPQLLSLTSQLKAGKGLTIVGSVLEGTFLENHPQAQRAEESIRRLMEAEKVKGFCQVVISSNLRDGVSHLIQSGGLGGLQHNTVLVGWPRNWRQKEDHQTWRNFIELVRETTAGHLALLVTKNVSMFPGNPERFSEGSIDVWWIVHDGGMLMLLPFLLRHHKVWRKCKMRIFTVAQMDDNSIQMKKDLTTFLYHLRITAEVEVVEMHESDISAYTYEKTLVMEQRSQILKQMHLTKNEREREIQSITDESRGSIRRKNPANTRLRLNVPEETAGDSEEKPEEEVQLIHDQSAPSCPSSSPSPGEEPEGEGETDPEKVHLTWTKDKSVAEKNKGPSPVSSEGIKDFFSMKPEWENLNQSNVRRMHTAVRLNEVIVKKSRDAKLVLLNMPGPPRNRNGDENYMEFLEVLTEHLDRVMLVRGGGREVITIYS
KCNQ1 block – inhibitors of human KCNQ1 channel, primary screen, cell-based, thallium flux, high-throughput. Potassium voltage-gated channel subfamily KQT member 1 (Homo sapiens), P51787. CHO-K1 KCNQ1, FluxOR thallium flux fluorescence; hits give high values. B-score at 10 µM. 310,000 compounds, 1.3% hits;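 active means compounds whose thallium flux B-score, printed positive for inhibition, exceeds three library SD while starting fluorescence stays within three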;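 further: channel opened by potassium depolarization with thallium stimulus after 20 min compound exposure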
KCNQ1 pot – potentiators or activators of KCNQ1 channel, primary screen, cell-based, thallium flux, high-throughput | Potassium voltage-gated channel subfamily KQT member 1 (Homo sapiens), P51787 | CHO-K1 KCNQ1, thallium flux FluxOR fluorescence; hits give high values | B-score at 10 µM | 310,000 compounds, 0.35% hits;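 active means fluorescence ratio B-score, a plate-corrected score, at least three library SD, with initial intensity B-score within 5 SD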
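Assay system: CHO-K1 cells stably expressing KCNQ1. Medium: assay buffer for compound exposure, DMSO matched across wells. Timing: 37 °C overnight plating, 90-min dark dye load, 20-min compound pretreatment. Signal: kinetic FluxOR fluorescence, 10 s baseline plus 110 s post-stimulus.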
KCNK9 inh conf – KCNK9 potassium channel inhibitors, confirmation, HEK293 cells, thallium flux, duplicate | shares compounds with KCNK9 block | FluxOR thallium flux fluorescence | inhibition, % at 10 µM | 4,900 compounds, 43% hits | AID 492992, 2010;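 active means thallium signal inhibited by more than 5 SD of the compound-free buffer control wells, on both duplicate plates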;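 further: 0% = assay buffer control wells without compound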
Kir21 sel – mouse Kir2.1 channel inhibition, confirmation, selectivity assay for KCNK9 modulator project, cell-based, HEK293, thallium flux. shares compounds with KCNK9 block. Kir2.1 cells, FluxOR thallium flux fluorescence. inhibition, % at 10 µM. 4,900 compounds, 4% hits;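 active means thallium signal drop more than 5 SD beyond the mean of the no-compound control wells, seen in both duplicate plates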;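 further: signal is fluorescence rise after thallium addition divided by baseline fluorescence; plate controls were assay buffer only for no effect and full block by chlorpromazine control for full effect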
HEK293 Tl ctr – thallium flux in non-induced HEK293 cells, confirmation, counter-screen for KCNK9 inhibitor project, cell-based, second counter screen, non-induced KCNK9-HEK293; shares compounds with KCNK9 block; FluxOR thallium flux; inhibition, % at 10 µM; 4,900 compounds, 40% hits;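 active means thallium signal drop beyond 5 SD of the untreated control mean, on both duplicate plates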;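 further: plate controls were buffer only IC0 wells for no effect and SID17386958 at its maximal inhibitory level for full effect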
An asterisk follows results filed as active; i = inactive; . = no result shown.

SMILES	KCNK3 block	hERG rescue	KCNK9 block	Cl transport mod	KCNQ1 block	KCNQ1 pot	KCNK9 inh conf	Kir21 sel	HEK293 Tl ctr
Cc1cc(NC(=O)c2ccc(Cl)cc2)c(C)cc1O	i	-7	i	0.21	i	i	.	.	.
CCOc1ccccc1NC(=O)NC1Cc2ccccc2C1	i	-5	i	.	i	i	.	.	.
O=C(c1ccc(Cl)c(S(=O)(=O)N2CCCCC2)c1)N1CCN(Cc2ccccc2)CC1	i	-3	i	.	i	i	i	i	i
Cc1c(CCOC(=O)c2ccccc2)sc[n+]1CC(=O)c1ccc(Br)cc1	i	-17	i	.	i	i	.	.	.
COc1ccc(-n2c(C)cc(/C=C3\SC(=S)NC3=O)c2C)cc1	i	-7	i	1.8	i	i	.	.	.
O=c1cc(-c2ccccc2Cl)oc2ccc([N+](=O)[O-])c(O)c12	i	-6	i	2.4	i	i	.	.	.
COCCN(C(=O)COC(=O)c1c(-c2ccccc2)noc1C)c1c(N)n(Cc2ccccc2)c(=O)[nH]c1=O	i	-6	i	.	i	i	.	.	.
COc1ccc(-c2c(C)n([O-])c(C)c(-c3ccccc3)[n+]2=O)cc1OC	i	-8	i	1.4	i	i	.	.	.
CCCN(CCC)c1ccc(CC(=O)NC(C)Cc2ccccc2)cc1 (stereo not drawn)	i	-6	i	-1.8	i	i	i	i	i
Cc1cc(NC(=O)CSc2ccc(Cl)cc2)no1	i	-12	i	0.016	i	i	.	.	.
COc1ccc(NC(=O)CN2CCN(c3ccccc3Cl)CC2)cc1	i	-12	i	-0.027	i	i	i	i	i
Cc1cccn2cc(CSc3nnc(Nc4ccc(C(C)C)cc4)s3)nc12	i	-5	i	-2.8	i	i	i	i	i
COc1ccc(-c2ocnc2C(=O)NCc2nn(-c3ccccc3)nc2C)cc1	i	-12	i	.	i	i	i	i	i
O=C(N/C(=C/c1cccs1)C(=O)N1CCOCC1)c1cccs1	i	-10	i	-1.1	i	i	.	.	.
O=[N+]([O-])c1cc(/C=N/OCc2c(Cl)cccc2Cl)ccc1N1CCOCC1	i	-14	i	-0.005	i	i	i	i	i
CCc1ccc(N(C(=O)c2snc(C(N)=O)c2N)C(C(=O)NCC2CCCO2)c2cccs2)cc1 (stereo not drawn)	i	-18	i	0.043	i	i	i	i	i
Cc1ccc2[nH]c(=O)c3cc(C(=O)N(C)c4ccccc4C)sc3c2c1	i	-11	i	0.18	i	i	.	.	.
O=C(Nc1ccc(C(F)(F)F)cc1)C1(c2ccccc2)CC1	i	-10	i	0.75	i	i	.	.	.
Cc1ccccc1NC(=O)CSc1nnc(C)c(=O)[nH]1	i	-2	i	0.59	i	i	.	.	.
COc1cccc(CCc2nnc(CCC(=O)N(C)C3CC(C)(C)NC(C)(C)C3)o2)c1	i	-3	i	.	i	i	.	.	.
Cc1cccc(NC(=O)NNC(=O)COc2ccc3ccccc3c2)c1	i	-4	i	.	i	i	.	.	.
C=CCN(C(=O)c1oc2c(Cl)cc(C)cc2c1C)C1CCS(=O)(=O)C1 (stereo not drawn)	i	-7	i	.	i	i	i	i	i
COc1ccc(C)cc1S(=O)(=O)N(CC(=O)NCc1ccc(Cl)cc1)Cc1ccccc1	i	-11	-10*	.	i	i	i	i	40%*
COc1cccc(C2CCCN2Cc2nc(CCC(C)C)no2)c1 (stereo not drawn)	i	-15	i	0.83	i	i	i	i	i
CCOc1cccc(-c2c(C(=O)N/N=C/c3ccc(C)s3)nnn2-c2nonc2N)c1	i	-14	i	.	i	i	.	.	.
SMILES	KCNK3 block	hERG rescue	KCNK9 block	Cl transport mod	KCNQ1 block	KCNQ1 pot	KCNK9 inh conf	Kir21 sel	HEK293 Tl ctr
COc1cc(NC(=O)[C@@H]2CCCN(S(=O)(=O)c3cccc4cccnc34)C2)cc(OC)c1OC	i	.	.	.	.	.	.	.	.
CCCN1CCN(C(=S)Nc2sc(CC)cc2C(=O)OC)CC1	i	-13	i	0.76	i	i	i	i	i
Cc1nc(C(=O)N2CCCC(N3CCN(c4ccccc4C)CC3)C2)cs1 (stereo not drawn)	i	-10	i	.	i	i	i	i	i
Cc1cc(SCC(=O)N2CCC(c3noc4ccc(F)cc34)CC2)nc2ccccc12	i	-12	i	-0.87	i	i	i	i	i
Cc1ccc(NC(=S)N(CCN(C)C)C(C)c2ccco2)c(C)c1 (stereo not drawn)	i	-11	i	0.13	i	i	.	.	.
CN(CC(=O)NC(=O)NCc1ccccc1)Cc1ccc(Cl)cc1	i	-4	i	-0.91	i	i	i	i	i
CCN(CC)S(=O)(=O)c1ccc(C)c(NC(=S)NC2CCCCC2)c1	i	-8	i	0.045	i	i	i	i	i
Cc1ccc(SC[C@H](C)CN2CC[C@H](C)CCC2=O)cc1	i	-8	i	.	i	i	i	i	i
CN(CCc1ccccn1)C(=O)c1cc(COc2ccc(F)cc2F)on1	i	-11	i	.	i	i	.	.	.
CC(C)CC(=O)C(=O)O	i	.	.	.	.	.	.	.	.
CC(C)(C)C(=O)Nc1sc(-c2ccccc2)cc1C(=O)O	i	-9	i	-0.55	i	i	.	.	.
COc1ccccc1OCCCOc1ccc([N+](=O)[O-])cc1Cl	i	-6	i	.	i	i	i	i	36%*
CC(C)(C)OC(=O)NCCCCCc1nnc(SCc2ccccc2)o1	i	-7	i	-1.6	i	i	.	.	.
